Assay outcomes from PubChem BioAssay.
Shown are actives, neighbours in structure and some others; about 3.1% of the full set was active somewhere.
KCNK9 block – human KCNK9 channel inhibition | HEK293 KCNK9, FluxOR thallium flux fluorescence; stronger effect = lower value | AID 488922 | hit rate 1.2% among 310,000 | B-score at 10 µM;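 active means ratio B-score over 3 SD below the library mean, with starting fluorescence within 5 SD of its mean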;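 further: negative B-score means less thallium flux so channel inhibition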
KCNQ1 block – inhibitors of human KCNQ1 potassium channel; P51787; CHO-K1 KCNQ1, FluxOR thallium flux fluorescence; stronger effect = higher value; B-score at 10 µM; hit rate 1.3% among 310,000; AID 2642;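 active means compounds whose thallium flux B-score, printed positive for inhibition, exceeds three library SD while starting fluorescence stays within three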;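 further: channel opened by potassium depolarization with thallium stimulus after 20 min compound exposure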
Target sequence (P51787 whole entry, looked up): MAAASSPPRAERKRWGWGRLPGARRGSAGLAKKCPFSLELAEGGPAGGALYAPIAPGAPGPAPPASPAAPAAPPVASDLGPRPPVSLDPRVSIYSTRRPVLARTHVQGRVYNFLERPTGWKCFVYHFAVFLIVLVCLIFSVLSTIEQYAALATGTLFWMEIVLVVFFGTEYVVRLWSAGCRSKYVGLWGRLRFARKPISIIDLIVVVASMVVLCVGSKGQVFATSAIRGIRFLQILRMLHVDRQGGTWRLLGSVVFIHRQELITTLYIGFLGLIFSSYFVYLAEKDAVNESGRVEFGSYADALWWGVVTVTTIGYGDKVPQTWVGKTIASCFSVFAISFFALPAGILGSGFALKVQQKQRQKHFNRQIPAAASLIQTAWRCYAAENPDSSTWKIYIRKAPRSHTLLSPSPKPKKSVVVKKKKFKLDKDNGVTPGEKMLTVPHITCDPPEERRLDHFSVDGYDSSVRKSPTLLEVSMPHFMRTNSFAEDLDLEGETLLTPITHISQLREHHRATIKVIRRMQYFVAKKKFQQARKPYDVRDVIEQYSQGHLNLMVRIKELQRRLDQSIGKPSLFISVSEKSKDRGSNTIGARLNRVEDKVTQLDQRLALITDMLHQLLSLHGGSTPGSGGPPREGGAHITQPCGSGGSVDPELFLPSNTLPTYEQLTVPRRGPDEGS
hERG protect – shields human hERG channel from block by proarrhythmic agents. Q12809. CHO-hERG, FluxOR thallium flux, dofetilide IC70 present. activation (rescue from dofetilide block), less the hit threshold, % at 10 µM. hit rate 0.51% among 310,000. AID 1511;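 active means activation above the mean of controls blocked by dofetilide plus 5 SD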;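 further: thallium influx through hERG after potassium depolarization seen as dye fluorescence rise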
KCNQ1 act – human KCNQ1 channel potentiation or activation. CHO-K1 KCNQ1, thallium flux FluxOR fluorescence; stronger effect = higher value. hit rate 0.35% among 310,000. AID 2648. B-score at 10 µM;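 active means fluorescence ratio B-score, a plate-corrected score, at least three library SD, with initial intensity B-score within 5 SD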
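Test system: CHO-K1 cells stably expressing KCNQ1 / Medium: assay buffer / Also added: depolarizing K+/Tl+ stimulus, K2SO4 and Tl2SO4 each 12.5 mM in 5x stock / Incubation: 90 min dye loading and 20 min compound exposure, both at room temperature / Signal: thallium influx via FluxOR fluorescence, kinetic imaging / Evaluation: B score of baseline-normalized fluorescence ratio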
KCNK3 block – human KCNK3 channel inhibition, primary screen; hit rate 0.84% among 340,000; AID 602410; CHO-KCNK3 thallium flux, FluxOR fluorescence; stronger effect = lower value; B-score at 10 µM; O14649;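 active means B-score under library mean minus 4 SD, starting fluorescence ratio at most library mean plus 5 SD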;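 further: more negative B-score means stronger inhibition of thallium flux through KCNK3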
Large screens that a line does not name were inactive.

COc1cccc(/C=C/C(=O)OCC(=O)Nc2ccc(Cl)cn2)c1	hERG protect 5.8
CC(C)n1ncc2c(C(=O)NCCOc3ccccc3F)cc(C3CC3)nc21	none (no result: KCNK9 block, KCNQ1 block, hERG protect, KCNQ1 act)
Cc1ccc(S(=O)(=O)NC(=O)c2cc(C)n(-c3ccccc3)c2C)cc1	none
Cc1cc(O)c(C(C)C)cc1NC(=O)c1ccccc1Cl	none
Cc1cccc(C)c1Nc1nnc(SCc2cc([N+](=O)[O-])cc3c2OCOC3)s1	KCNK9 block -6.71
CCCCc1ccc(/C=C2\C(=O)c3ccccc3C(O)=C2C(=O)OCC)cc1	KCNQ1 act 9 (no result: KCNK3 block)
Cc1ccc(C(=O)OCn2ncc(Cl)c(Cl)c2=O)cc1	KCNQ1 act 10
O=C(COc1ccccc1C(=O)O)Nc1ccc(SC(F)F)cc1	none
Cc1cc(Nc2ccccc2)n2nc(C)c(-c3ccccc3)c2n1	none
O=C(c1ccc2nccnc2c1)N1CCN(c2ccccc2)CC1	none
CCCOc1cccc(-c2cc(C(=O)NNC(=S)NCC)c3ccccc3n2)c1	none
CSc1nc2c(c(=O)[nH]1)C(c1ccccc1Cl)CC(=O)N2 (stereo not drawn)	hERG protect 9.7
COc1ccc(C)cc1NC(=O)c1cc2c(=O)n3ccccc3nc2n1C	hERG protect 49.6
C#C[C@]1(O)CC[C@H]2[C@@H]3CCc4cc(O)ccc4[C@H]3CC[C@@]21C	KCNQ1 act 9
Cc1noc(C)c1COc1cccc(C(=O)Nc2ccc(Br)cc2F)c1	KCNK3 block -9.22 (no result: KCNK9 block, KCNQ1 block, hERG protect, KCNQ1 act)
CCCn1c(N)c(N(CCOC)C(=O)CSc2c(Cl)cccc2Cl)c(=O)[nH]c1=O	none (no result: KCNK9 block, KCNQ1 block, hERG protect, KCNQ1 act)
N#CC1=C(N)OC2=C(CCc3ccccc32)C1c1ccccc1Cl (stereo not drawn)	KCNK9 block -7.59
CCCCn1c(NC(=O)c2ccc(F)cc2)c(C#N)c2nc3ccccc3nc21	KCNQ1 block 6 (no result: KCNK3 block)
O=C(CCCn1nnnc1CN1CCOCC1)N1CCN(c2ccccc2F)CC1	KCNQ1 act 8
CC(OC(=O)CCN=C1NS(=O)(=O)c2ccccc21)C(=O)Nc1ccc(F)c(F)c1F (stereo not drawn)	none
COCCCNC(=S)Nc1ccc(CC(=O)O)cc1	none
N#Cc1c(N)nc2c(c1-c1ccccc1)CCC2	none
CCOC(=O)c1cccc(NC(=O)CSc2nnnn2C)c1	none
COc1cc(OC)cc(C(=O)NCC(=O)OC2CCCCC2=O)c1 (stereo not drawn)	none (no result: KCNK9 block, KCNQ1 block, hERG protect, KCNQ1 act)
CCc1nc(C(N)=O)c2[nH]c(=O)n(-c3ccc(OC)cc3OC)c2n1	none
O=C(Cn1nnc(-c2cccc(C(F)(F)F)c2)n1)N1CCCCCC1	hERG protect 5.1
CSc1ccccc1NC(=O)CN(C)CC(=O)NCc1ccccc1	none
COc1ccc(C(=O)Nc2cccc(OC(=O)c3ccco3)c2)cc1	none
CCCNC(=O)c1ccc2nc(-c3ccccc3)c(-c3ccccc3)nc2c1	none
CCOC(=O)C(NC(=O)c1ccccc1)=C(C)C	hERG protect 5.4
COc1ccc(-c2[nH]ncc2/C=N\NC(=O)c2ccc(C(C)(C)C)cc2)cc1OC	KCNQ1 block 6
COc1ccccc1NC(=O)CSc1nc2ccccc2cc1Cc1ccccc1	KCNK9 block -7.9
CCOC(=O)/C(=C/C=C/c1ccccc1)NC(=O)c1ccccc1	KCNK9 block -7.39
NC1=NC2(CCCCC2)n2c(nc3ccccc32)N1	none
O=S1(=O)[C@H]2C[C@@H]3C=C[C@]2(CN1Cc1ccc(C(F)(F)F)cc1)O3	none
C=CCn1c(SCc2csc(-c3ccc(C)cc3)n2)nnc1-c1ccccc1OC	KCNQ1 block 6
Cc1ccc(NC(=O)CSc2nn(-c3ccc(Cl)cc3)c(=S)s2)cc1S(=O)(=O)N(C)C	KCNQ1 block 6
CCS(=O)(=O)N1CCN(S(=O)(=O)c2ccc(Cl)s2)CC1	none
Cc1ccc(S(=O)(=O)N(CC(=O)Nc2cccc(N(C)S(C)(=O)=O)c2)c2ccc(Cl)c(Cl)c2)cc1	KCNQ1 block 10
O=C(COC(=O)/C=C/c1cccc(F)c1)Nc1ccc(Cl)cn1	none
S=C1SCN(Cc2cccnc2)CN1Cc1cccnc1	none
Cc1ccc(NC(=O)c2cc3c(=O)oc4ccc(C)cc4c3s2)nc1	none (no result: KCNK3 block)
Cc1ccc(OC(=O)c2ccc(Br)o2)cc1	hERG protect 22.2
COc1ccc(CCNC(=O)CN2C(=O)NC(c3ccccc3)(c3ccccc3)C2=O)cc1	none (no result: KCNK9 block, KCNQ1 block, hERG protect, KCNQ1 act)
CCCCCCSc1ccc([C@@H]2[C@H]3C(=O)N(CC)C(=O)[C@H]3[C@]3(C(=O)OC)CCCCN23)cc1OC	none (no result: KCNK9 block, KCNQ1 block, hERG protect, KCNQ1 act)
Cc1ccc(C)c(N2CCN(C(=O)CCc3nc(-c4ccccc4Cl)no3)CC2)c1	none (no result: KCNK9 block, KCNQ1 block, hERG protect, KCNQ1 act)
Cc1ccc(C(NC(=O)NC(C)c2ccccc2)C(Cl)(Cl)Cl)cc1F (stereo not drawn)	KCNQ1 block 7
Cc1ccc(-n2nc(C)c3c(C)c(CCC(=O)Nc4ccc(CN5CCCC5)cc4)c(C)nc32)cc1	KCNQ1 block 6
COc1ccc(C2c3c(-c4ccccc4O)n[nH]c3C(=O)N2Cc2ccco2)cc1 (stereo not drawn)	none
Cn1ccnc1C(=O)c1cccc([N+](=O)[O-])c1	KCNQ1 act 8
Cc1c(C(=O)N(Cc2ccccc2)C(C)C)oc2ccc(S(=O)(=O)N3CCOCC3)cc12	none
N#C/C(=C\c1ccc(C#N)cc1)C(=O)N1CCCC1	KCNQ1 block 6
CCCn1nc(C(=O)NCc2ccc3c(c2)OCO3)c2ccccc2c1=O	KCNK3 block -8.94
O=C(Nc1nc(-c2ccccc2)c(-c2ccccc2)s1)c1ccc(S(=O)(=O)N2CCCCC2)cc1	none
CCOc1ccc(Cc2c(Cl)nc(SC)nc2N(C)C)cc1	KCNK9 block -7.6
Cc1ccc(C2CC(c3ccccc3)=NN2C(=S)Nc2ccccc2)o1 (stereo not drawn)	KCNQ1 block 6
Cc1onc(-c2ccccc2)c1C(=O)c1ccccc1	none
Cc1cc(Cl)ccc1OCC(=O)NNC(=O)C1CCN(c2ncnc3sc(C)c(C)c23)CC1	KCNK3 block -9.9 (no result: KCNK9 block, KCNQ1 block, hERG protect, KCNQ1 act)
O=c1c(C(c2ccc(O)cc2)c2c(O)nc3n(c2=O)CCS3)c(O)nc2n1CCS2	hERG protect 6.7
Cc1ccc(-c2nc3ccccc3c(=O)n2O)cc1	hERG protect 7.7
Cc1nc(C2CCC3C4CCC5=CC(=O)CC[C@]5(C)C4CC[C@]23C)cs1 (stereo partly drawn)	KCNQ1 block 7 (no result: KCNK3 block)
CCOC(=O)c1c(C)cccc1OCC(N)=O	hERG protect 6.2
O=C(NCC1CC1)c1cc(-c2ccccc2)nn1CC1CC(c2cccc([N+](=O)[O-])c2)=NO1 (stereo not drawn)	KCNK9 block -8.34
Cc1c(C(=O)OCC(=O)N(C)Cc2ccc(Cl)cc2)oc2ccccc12	none (no result: KCNK9 block, KCNQ1 block, hERG protect, KCNQ1 act)
O=c1[nH]c(=S)[nH]c2c1C(c1ccc(Br)cc1)c1c([nH]c(=S)[nH]c1=O)O2	none
O=C(O)C/C(=C\c1cc(Br)cs1)c1nc2ccccc2o1	hERG protect 6.1
